Results reported in the EternaBench riboswitch data.

Test system: MS2 coat protein
Assay: apparent Kd, MS2 coat protein; higher = weaker binding; RNA-MaP array; FMN 200 µM where present
In short: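 Apparent Kd: the median of filtered binding-curve fits from single clusters. Designs were transcribed on Illumina sequencing-chip clusters by stalled E. coli RNA polymerase and titrated with SNAP-549-labelled MS2 coat protein from 0.7 or 1.5 nM, doubling to 3 µM, in 100 mM Tris-HCl pH 7.5, 80 mM KCl, 4 mM MgCl2, BSA, DTT, yeast tRNA and Tween-20. Each series ran without and then with constant ligand, and green signal was normalised to red-channel RNA signal and control-cluster median Fmax.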

[1] = designed as: OFF switch for flavin mononucleotide, no ligand
[2] = ligand present: flavin mononucleotide, designed as: OFF switch for flavin mononucleotide
[3] = designed as: ON switch for flavin mononucleotide, no ligand
[4] = ligand present: flavin mononucleotide, designed as: ON switch for flavin mononucleotide

Row | Sequence | apparent Kd [1] | apparent Kd [2] | apparent Kd [3] | apparent Kd [4]
1 | AUAUCUAUAUCAGGAUAUGGACAGGCCUGUCCGUAUUGAGACAGUAACAUGAGGAUCACCCAUGUCCAGAAGGGAUCGAUAUAU | 38.6 nM | 41.8 nM |  | 
2 | AUAUCUCAAUUAGAUCCAAUACGAACAUGAGGAUCACCCAUGUAGGAUAUGCUAGAAGUUGUGUUGCAGAAGGACAUAUACCUU | 41.4 nM | 38.6 nM |  | 
3 | AUAUCUCUAUAAGUUCCAAUACGAACAUGAGGAUCACCCAUGUAGGAUAUGCUAGAAGUAGAGUUGCAGAAGGACAAGUACCUU | 7.48 nM | 6.75 nM |  | 
4 | AUAUCUCUAUUAGUUCCAAUACGAACAUGAGGAUCACCCAUGUAGGAUAUGCUAGAAGUUGUGUUGCAGAAGGACAUGUACCUU | 11.7 nM | 25.8 nM |  | 
5 | AUAUGAGCUAUGGAGGAUAUCCAUAACAAGACAUGAGGAUCACCCAUGUAAUCAAAACAAUAAUGGGAGAAGGCCAUAGCUCAAU |  |  | 67.8 nM | 76.5 nM
6 | AUAUGGAAUACAGGAUAUGUAAGUUUUAAGUGUAUUGGUUAUUACUUUACAACAGAAGGGUAUUACAUGAGGAUCACCCAUGUA |  |  | 13.2 nM | 10.7 nM
7 | AUAUGUGUCGAGAAGGGCUCACGUAACGGAACAGCAGGAUAUCGACAUGAGGAUCACCCAUGUCGGAACGAACGGAUCUUUACU | 7.22 nM | 8.53 nM |  | 
8 | AUAUUGUGAGGAUAUGAACAUAGUAUCGAAAGAUACUAAGUUCAGAAGGCACAUGAGGAUCACCCAUGUUUCUC | 70.2 nM | 738 nM |  | 
9 | AUAUUUAAUAUAGGAUAUAGGAAGAAUGAUGAACUAGAAGGAUAACAUACAUGAGGAUCACCCAUGUCCCAUGUGAUCACCCAU | 321 nM | 338 nM |  | 
10 | AUAUUUGAUGAGGAUAUCGUUGUGGGUAUAUAGCGAGAAGGCAUUACAUGAGGAUCACCCAUGUAGUGUGGGUU | 25.9 nM | 37 nM |  | 
11 | AUCAAGUGAGGAUAUGAUUAUACAACAAACUAACAUCUACAUCAGAAGGCACAUGAGGAUCACCCAUGUUUGUC | 18.1 nM | 16.6 nM |  | 
12 | AUCAGCUCAUCAGGAUAUACAUCACUGCUUCGGCAGUGUAUUAAGAUCACAUGAGGAUCACCCAUGUAGAAGGGAUGAGCUGAU | 32.7 nM | 347 nM |  | 
13 | AUCAGCUCGUCAGGAUAUACGUCACUGCGUCAGCAGUCUGGUAAGAUCACAUGAGGAUCACCCAUGUAGAAGGGACGAGCUGAU | 19.1 nM | 288 nM |  | 
14 | AUCAGCUCGUCAGGAUAUACGUCACUGCGUCAGCAGUGUGGUAAGAACACAUGAGGAUCACCCAUGUAGAAGGGACGAGCUGAU | 6.31 nM | 7.81 nM |  | 
15 | AUCAGCUCGUCAGGAUAUACGUCACUGCGUCAGCAGUGUGGUAAGAUCACAUGAGGAUCACCCAUGUAGAAGGGAGGAGCUGAU | 15 nM | 438 nM |  | 
16 | AUCAGCUCGUCAGGAUAUACGUCACUGCUUCGGCAGUGUGGUAAGGUCACAUGAGGAUCACCCAUGUAGAAGGGACGAGCUGAU | 8.32 nM | 120 nM |  | 
17 | AUCAGCUCGUCAGGAUAUCCGUCACUGCGUCAGCAGUGUGGUAAGAUCACAUGAGGAUCACCCAUGUAGAAGGGACGAGCUGAU | 6.08 nM | 6.5 nM |  | 
18 | AUCAGCUUGUCAGGAUAUGCAUGUCAACGAAAGUUGACAAUCUUAAUAACAUGAGGAUCACCCAUGUAGAAGGGACGAGCUGAU | 17.1 nM | 19.3 nM |  | 
19 | AUCAUCUUGUCAGGAUAUGCGUGUCGACGAAAGUAGACAAUCUUGAUAACAUGAGGAUCACCCAUGUAGAAGGGACGAGAUGAU | 21.6 nM | 24.5 nM |  | 
20 | AUCAUGUGAGGAUAUAAAAUGAAUAUAAAUUAUUAUCUUGAUUAGAAGGCACAUGAGGAUCACCCAUGUCUGAA | 32.5 nM | 39.2 nM |  | 
21 | AUCCAGCGAGGAUAUACAUAGUUUUUUUCGUUUUGUCUCGAACAUGAGGAUCACCCAUGUAGAAGGUGCUUCAC | 72.5 nM | 67.2 nM |  | 

Row | Sequence | apparent Kd [1] | apparent Kd [2] | apparent Kd [3] | apparent Kd [4]
22 | AUCCUACAUGAGGAUCACCCAUGUAAGGAUAUGCGGCGACGAGAUUGUCUAUACGGCCGCAGAAGGUACCCGGG | 16.1 nM | 18.6 nM |  | 
23 | AUCUUGUCAGGAUAUGACUACAUAAAAAAAAAAAAAUGUAGUCAGAAGGGACAUGAGGAUCACCCAUGUACUAA | 34.9 nM | 54.1 nM |  | 
24 | AUGACUUAUGUAGGAUAUGCAUAGAGUUGCUAUGCAGAAGGACAUGAGGAUCACCCAUGUAUGUAUACCUUACAAAACUAGCAU | 9.07 nM | 54 nM |  | 
25 | AUGAGGGAAGUAGGAUAUGAUCAAGACAUGAGGAUCACCCAUGUAAUGAGGGUGUGUGUCUUUGUUCAGAAGGACUUGUGUCAA | 46.4 nM | 52.6 nM |  | 
26 | AUGCCUAAUGAGAAGGUGUGUAUAAAUUAUAUACAAGGAUAUCGGUCAAGCAUGAAAACAUGAGGAUCACCCAUGUUAAGGCAU |  |  | 7.77 nM | 6.72 nM
27 | AUGCUAGUGUGAGGAUAUUAGGCUACAUGAGGAUCACCCAUGUUGAUCAUGAGGAUCACCCAUGAUAAGAAGGUACAUUAGCAU | 88.1 nM | 108 nM |  | 
28 | AUGCUUCACACAGGAUAUACAUGAGGAUCACCCAUGUGUCCACAGUAGCUGACACGAGCUACGCGGUAGAAGGGUGUGAAGCAU | 18.5 nM | 61.2 nM |  | 
29 | AUGCUUUUUGUAGGAUAUACAUUUUGUACGUAUGUAGAAGGACAUGAGGAUCACCCAUGUAAAUUAUUAUUAAAUAUCAUACUU | 45.8 nM | 31.8 nM |  | 
30 | AUGGACGAAGGAUAUGCAUGGAGACCGGGCAGUUCAGCGCUACAUGAGGAUCACCCAUGUAGAAGGUCGCUCCC | 16 nM | 24.6 nM |  | 
31 | AUGGACGUCGUAGGAUAUGUAGGAUAUUCCUACAUGAGGAUCACCCAUGUUGACAUGGAAGAAGGACAGAAGGACGAUGUCCAU |  |  | 199 nM | 4.47 nM
32 | AUGGUUGUCGUAGGAUAUGUAGGAUAUUCCUACAUGAGGAUCACCCAUGUUCGCAUGGAAGAAGGACAGAAGGACGAUGACCAA |  |  | 531 nM | 21.1 nM
33 | AUGUACCUAGGAUAUACAUGAGGAUCACCCAUGUCACAAAUAAAACACAGGUAUCCUGGUAGAAGGAGGAACAA | 25 nM | 105 nM |  | 
34 | AUGUACCUAGGAUAUACAUGAGGAUCACCCAUGUUCCGGGUGCAAUCAAGUUAAUAUUGUAGAAGGAGGUGAAA | 17 nM | 31.8 nM |  | 
35 | AUGUGGUGCGUAGGAUAUCAUUGAGGAAAACCCUGAGAAGGACGUGAGGACAUGAGGAUCACCCAUGUGGAUCACCCAUGUCAU | 237 nM | 237 nM |  | 
36 | AUGUUGCGAGGAUAUAUUUACUGGUUGUUGUUUGGUUGGGAACAUGAGGAUCACCCAUGUAGAAGGUGCAUAAC | 54.5 nM | 49.9 nM |  | 
37 | AUUAAACAUGAGGAUCACCCAUGUCAACAAAGUCGAGGAUAUGGGCAAAUAAAAUAAGAACCAGAAGGCGAAUAAU |  |  | 259 nM | 38 nM
38 | AUUAAACAUGAGGAUCACCCAUGUCAACAAAGUCGAGGAUAUGGGCAAAUAAAUUAAGAACCAGAAGGCGAAUAAU |  |  | 435 nM | 40.5 nM
39 | AUUAUACAUGAGGAUCACCCAUGUAAUUAAUCUAGUAAGAUCUAGGAUAUCAGCUCGAUUAGAGCUGAGAAGGAGAUCACAUGU |  |  | 52.9 nM | 22.2 nM
40 | AUUAUACAUGAGGAUCACCCAUGUUUUGGUGGAUCAGGAUAUAAAUUGAAUGAGUUUUAGUUAGAAGGGAUAUUUA |  |  | 50.6 nM | 36.3 nM
41 | AUUAUACAUGAGGAUCACCCAUGUUUUGGUGGGUCAGGAUAUAAAUUGAAUGAGUUUUAGUUAGAAGGGACAUUUA |  |  | 56.5 nM | 42.9 nM
42 | AUUAUAUAGCAAGGAUAUAGAAUAUUAUUUUAACAUGAGGAUCACCCAUGUAACCUUAUGUGUAGCUAGAAGGUGCAUUUAUUA | 73.2 nM | 109 nM |  | 
